Assay results: the EternaBench riboswitch data

Tested on: MS2 coat protein
Assay: apparent Kd, MS2 coat protein; higher = weaker binding; RNA-MaP array; FMN 200 µM where present
Procedure, shortened: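 Designs were transcribed by stalled E. coli RNA polymerase on Illumina sequencing-chip clusters. They were titrated with SNAP-549-labelled MS2 coat protein from 0.7 or 1.5 nM, doubling to 3 µM, in 100 mM Tris-HCl pH 7.5, 80 mM KCl, 4 mM MgCl2, BSA, DTT, yeast tRNA and Tween-20, without and then with constant ligand. The apparent Kd is the median of filtered per-cluster fits after normalisation of green signal to red-channel RNA signal and control-cluster median Fmax.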

[1] = designed as: ON switch for flavin mononucleotide, no ligand
[2] = ligand present: flavin mononucleotide, designed as: ON switch for flavin mononucleotide
[3] = designed as: OFF switch for flavin mononucleotide, no ligand
[4] = ligand present: flavin mononucleotide, designed as: OFF switch for flavin mononucleotide

Sequence | apparent Kd [1] [nM] | apparent Kd [2] [nM] | apparent Kd [3] [nM] | apparent Kd [4] [nM]
ACAUGAGGAUCACCCAUGUUCACAUAGGAUAUUGAUUUUAUUGGUUUUAGAAUAGUAAUUAACCUCAAGAAGGAUGCCAGUUCU | 14 | 11.2 |  | 
ACAUGAGGAUCUCCCAUGUAAAAUUAGGAUAUAUAACUGCACAUGAGGAUCACCCAUGUUUAACCGUAGAAGGGAUAAAUAAUU |  | 786 |  | 
ACAUGAGGAUGAGGAUAUUCAUACAUGAGGAUAGAAGAAGGCAUACAUGAGGAUCACCCAUGUAUACACAUGAGGAUCUCCCAU |  |  | 25.5 | 30.5
ACAUGAUACAAGAAGGAUGUAUUAGAUUUGAUCAUAGGAUAUUGUUAUAUUGUUUACUCUAAUAACAUGAGGAUCACCCAUGUA | 10.7 | 7.53 |  | 
ACAUGAUAUGUAGGAUAUCACAACAUGAGUUUUAAAAUUGUAAUUUAGGAUUGAGAAGGACAUUUACAUGAGGAUCACCCAUGU |  |  | 18.6 | 14.7
ACAUGAUAUGUAGGAUAUCACAACUUGUGUUAUAAAAUUGUAUUUUAGGAUUGAGAAGGACAUUUACAUGAGGAUCACCCAUGU |  |  | 15.5 | 12.8
ACAUGCAUAGCGAUAUGAUCGAGAGAUCAUGUCGCUUUUAAAAGAAGGACAUGAGGAUCACCCAUGUAGGAUAUGGGAGCAUGA | 53.4 | 13.2 |  | 
ACAUGGAAGCAGGAUAUGCUUGUUUAAUUGUUUGCAGAAGGGCUAACAUGAGGAUCACCCAUGUAAGAGGUCUA |  |  | 17 | 29.6
ACAUGUUAUACAGGAUAUGUUAUACAAUAAUCAAUCAGUUAUUAUGAUUUUACAGAAGGGUAUACAUGAGGAUCACCCAUGUUA |  |  | 31.5 | 33.8
ACAUUGUAUGUGAGGAUAUCGAUGGGAUGGGUUGUCGAGAAGGCACAUGAGGAUCACCCAUGUGGGAAACAGCA |  |  | 39.5 | 170
ACCAGAACAUGAGGAUCACCCAUGUAUCUAUACCAAGCGACACAGGAUAUACAAAGCGAAAGCGGGUAGAAGGGUGAUCAUGCA | 63.5 | 182 |  | 
ACCCAACAUGAGGAUCACCCAUGUCAGGAUAUCCAUCUAUACUCGAAAGAGUAUAGAUGGAGAAGGGACAGAGG |  |  | 94.8 | 92.9
ACCGCACAUGAGGAUCACCCAUGUCAGGAUAUACAAGAAAAUCAGGCUAAUGCCUGAAGUAGAAGGGACGAGGA |  |  | 22.4 | 14.2
ACCUCACAUGAGGAUCACCCAUGUAAGGAUAUCUUCGCUUUGACGUUGUUCUAUGCGAAGAGAAGGUACACGGC |  |  | 28.3 | 111
ACCUCACAUGAGGAUCACCCAUGUUAGGAUAUCUCGGCGCCCUGUAGGCAGUAGCGCCAGAGAAGGAACGUGCA |  |  | 24.3 | 25.2
ACCUCACAUGAGGAUCACCCAUGUUAGGAUAUUAAAUAGCGCGCAAAACAGCCCUGUAUGAGAAGGAGCUGGGA |  |  | 13.6 | 14.8
ACCUGACAUGAGGAUCACCCAUGUGAGGAUAUGUACAUCAGGAAAAAAAAACUGAUGUACAGAAGGCACUUGGG |  |  | 25.4 | 37.1
ACCUUACAUGAGGAUCACCCAUGUCAGGAUAUCUCGGGCGGCUGGAGACCAGCCGCCCAGAGAAGGGACGAGGA |  |  | 14.4 | 15.6
ACCUUCAAAGGAUAUGCGACUGGACGCCUUGCCAUGUAUAGACAUGAGGAUCACCCAUGUAGAAGGUUGGAGGA |  |  | 30.7 | 47.7
ACCUUGUCAGGAUAUCCUAUUUUUUGUUUUAUAUUUACUAUGGAGAAGGGACAUGAGGAUCACCCAUGUUGGUC |  |  | 38.8 | 50.2
ACGACGAAAGUCGAACGAUGUAGCAGAAGGACAUGAGGAUCACCCAUGUCAGCUGUAACAGCCAUGUAGGAUAUGCUACAUCGC |  |  | 4.38 | 5.45
ACGCGAUGGGAGAAGGUACUUUAAGAAUUUUUCACAUGAGGAUCACCCAUGUAAGGAUAUCCCAUCGUUAAAUAUUAUACAGCA |  |  | 5.07 | 4.82
ACGCUUUAUGUAGGAUAUUCAGAGAAAGAGAAAGAAGAAGGACAUGAGGAUCACCCAUGUAAGAAGUAGAUAGAGAUGAUACAU |  |  | 76.4 | 66.1
ACGCUUUGGGAGAAGGUACGUGAAGUAUUAUCCACAUGAGGAUCACCCAUGUAAGGAUAUCCCGGCGUGAAAUAGGCUACAGCA |  |  | 4.77 | 11.3
ACGCUUUGGGAGAAGGUACGUUAAAUUUUUUCCACAUGAGGAUCACCCAUGUAAGGAUAUCCCAUCGUUAAAUAGGCUACAGCA |  |  | 8.92 | 8.85
ACGGAACAUGAGGAUCACCCAUGUAUCUGAGAUAUGGUCUCGCAGGAUAUUCAGAGAAGCCAAUCGGAGAAGGGUGACACCAAA | 36.6 | 19.6 |  | 
ACGUAUCAUGUAGGAUAUGACCCAGGAACUUGGUCAGAAGGACAUGAGGAUCACCCAUGUAGAGUAUGUUAGGAUGACGUAUGC |  |  | 114 | 150
ACGUGGCUGCCGCAGGAUAUACCCUGUUCCACAUGAGGAUCACCCAUGUUUACGAACUAUGAGAGGUAGAAGGGUGGAUGUCAUU | 31.2 | 13.9 |  | 

Sequence | apparent Kd [1] [nM] | apparent Kd [2] [nM] | apparent Kd [3] [nM] | apparent Kd [4] [nM]
ACGUGUCGUGUAGGAUAUGACACAGGAAACUGGUCAGAAGGACAUGAGGAUCACCCAUGUAGAGUGUUUAAGGAUGACGUAUGC |  |  | 46.9 | 161
ACUAAAGAAGGAUAUACUAACGAACCUCAAACAUAGAUAAGACAUGAGGAUCACCCAUGUAGAAGGUCUAGACU |  |  | 44.2 | 37.4
ACUAGAUGAGGAUAUGCAUAUUUUCGUGUUCUUCUAGGUUAACAUGAGGAUCACCCAUGUAGAAGGCGUCUAUU |  |  | 20.6 | 38
ACUAGAUGAGGAUAUGCAUGUUUUCGUGUUCUUCUAGAUUAACAUGAGGAUCACCCAUGUAGAAGGCGUCAUUU |  |  | 81 | 118
ACUAGAUGCGUGCAAUAACACAUGAGGAUCACCCAUGUGACACAGGAUAUAACCAGAUCAGAAAGUUAGAAGGGUGAGCACGCA | 29.6 | 18.9 |  | 
ACUAUACGAGGAUAUACUGACGGGCCUCGGGCGUCCCUGCGACAUGAGGAUCACCCAUGUAGAAGGCGUAUACU |  |  | 39.2 | 92.8
ACUGCAUAGUCAGGAUAUGCAAAAGCAGACUCAAAGAGUCUGAACAACACAUGAGGAUCACCCAUGUAGAAGGGACUGUGCAGU |  |  | 18.3 | 18
ACUGUGCAUUAGAAGGGUGCGCGGCAAUCGCGCACAGGAUAUGAUGACAUGAGGAUCACCCAUGUCUGUGUUACCUGGGUGUCG |  |  | 19.1 | 135
ACUUAUAGAGGAUAUACAGUAUAUUACAUGAGGAUCACCCAUGUUCUUCAAUGUAUAUAUGUAGAAGGCUAAGGAA |  |  | 206 | 541
ACUUGUGAAGGAUAUACUGGCGACAUGCGCUCAACACGCGCACAUGAGGAUCACCCAUGUAGAAGGUCAAACAU |  |  | 24.7 | 34.8
ACUUUCAUUGUGAGGAUAUGCCCAAAUAAAAGCGGGCAGAAGGCACAUGAGGAUCACCCAUGUCCUGCGGUUAU |  |  | 34.6 | 394
AGAAAACAUGAGGAUCACCCAUGUCAGGAUAUCCUGCGGCAAUACACGCCGCGUUGUCGGAGAAGGGACAGGGA |  |  | 39 | 102
AGAAACUACGAGAAGGACAUGAGGAUCACCCAUGUAACCACUUAGUGGAAUGUAGGAUAUCGUAGUUUCAGGAUCGUGAGAUCA |  |  | 6.91 | 9.58
AGAAACUACGAGAAGGACAUGUGAAAAGCCGCAAACAUGAGGAUCACCCAUGUAGGAUAUCGUAGUUUCAGGAUCGUGAGAUCA |  |  | 54.6 | 442
AGAAAGAAGCAAGGAUAUUGUAAAAUUAAUGUACAAGAAGGUGCUGUUUAUGUCUCUUAACAUGAGGAUCACCCAUGUAUUGGU | 68.6 | 45.9 |  | 
AGAAAUUAGUGAGGAUAUGCAUAAUGUGUAGCUGCAGAAGGCACGGACCACAAGACAUGAGGAUCACCCAUGUGGUAUAUAGAU |  |  | 25.9 | 29.3
AGAACAUGAGGAUCACCCAUGUAAAGAUCGGUCAAUAAGGGUGAGGAUAUGCUUAAAAUAAGGUAGCAGAAGGUACUUGGUGCA | 91.2 | 245 |  | 
AGAACAUGAGGAUCACCCAUGUAAAGAUCGGUUAAUAAGGGUGAGGAUAUGCUUAAAAUAAGGUAGCAGAAGGUACUUGGUACA | 247 | 345 |  | 
AGAACAUGAGGAUCACCCAUGUAAAGGUCGGUCAAUAAGGGUGAGGAUAUGCUUAAAAUAAGGUAGCAGAAGGUGCUUGGUGCA | 713 | 603 |  | 
AGAACGUCAGGAUAUGCAACAACAAGUAAAUAGAGAAGAAGGCAGAAGGGACAUGAGGAUCACCCAUGUAAGAA |  |  | 36.6 | 36.3
AGAAGGCUACAGAAGGGACACACACGGCGGGAGUCAGGAUAUGUAGAGAAAACGUUACAUGAGGAUCACCCAUGUAGACCUUCC | 123 | 19.9 |  | 
AGAAUAGAAAGAUUAAUAUGAAUACAUGAGGAUCACCCAUGUAAGGAUAUCGACGUCAAUGACGUCGAGAAGGUACAUAAUAAG |  |  | 17.7 | 17.6
AGACGACAACAUGAGGAUCACCCAUGUUCUAGUUUAGAGUCGCAGGAUAUGACUUCGAAGCUUAGUCAGAAGGGUGAAUUCACA | 37.8 | 51 |  | 
AGAGAAUACUCAGGAUAUCUGAAUAGAAAGAGAAGAGAAGGGAGACAUGAGGAUCACCCAUGUGAAGUCUUGAGACUACAUGGU |  |  | 366 | 426
AGAGCCUCGUGAGGAUAUACAUGAGGAUCACCCAUGUAAAUGAAUGAACGGAGGAAACUCCGAAUGUAGAAGGCACGAGGCUCA |  |  | 27.9 | 166
AGAUAUGAUGCAGGAUAUCUAUCUUGAAUGAGGAGAGAAGGGCAAACAGAGACAUAAGCCUUAUUACAUGAGGAUCACCCAUGU |  |  | 10.1 | 8.83
AGAUAUGAUGCAGGAUAUCUAUCUUGAAUGAGGAGAGAAGGGCAAGCAGAGAGAUAAGCCUUAUUACAUGAGGAUCACCCAUGU |  |  | 10.3 | 8.56
